ChEMBL document CHEMBL1127529, “Antipsoriatic anthrones with modulated redox properties. 2. Novel derivatives of chrysarobin and isochrysarobin--antiproliferative activity and 5-lipoxygenase inhibition” (J Med Chem, 1994)

Experiments:
[1] = target: T1, Polyunsaturated fatty acid 5-lipoxygenase (Homo sapiens, UniProt P09917); test: Inhibitory concentration against arachidonic acid 5-lipoxygenation; assay type: functional
T1 sequence (P09917 whole entry): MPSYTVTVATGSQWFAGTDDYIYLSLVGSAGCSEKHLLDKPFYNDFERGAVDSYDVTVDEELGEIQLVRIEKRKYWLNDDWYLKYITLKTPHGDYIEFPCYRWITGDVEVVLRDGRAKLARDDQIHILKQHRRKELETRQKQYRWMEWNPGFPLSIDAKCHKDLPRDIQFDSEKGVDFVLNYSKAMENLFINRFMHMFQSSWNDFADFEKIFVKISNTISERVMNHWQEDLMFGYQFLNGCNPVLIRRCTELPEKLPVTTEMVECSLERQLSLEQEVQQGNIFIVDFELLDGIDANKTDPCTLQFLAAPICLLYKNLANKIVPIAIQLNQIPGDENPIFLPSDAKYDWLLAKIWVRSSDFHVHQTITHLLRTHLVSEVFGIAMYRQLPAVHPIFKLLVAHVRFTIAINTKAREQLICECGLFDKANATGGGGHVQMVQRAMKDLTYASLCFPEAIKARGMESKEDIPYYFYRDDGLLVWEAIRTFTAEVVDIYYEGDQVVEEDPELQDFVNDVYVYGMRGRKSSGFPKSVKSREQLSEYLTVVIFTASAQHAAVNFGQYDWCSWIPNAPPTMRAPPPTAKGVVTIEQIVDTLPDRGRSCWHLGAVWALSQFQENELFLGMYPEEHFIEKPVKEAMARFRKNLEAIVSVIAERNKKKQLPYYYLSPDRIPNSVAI
Method in brief: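 Bovine PMNL (10^7 cells/mL) were stimulated with Ca-ionophore. Compound was preincubated for 15 min at 37 °C.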

HaCaT = test: Antiproliferative activity against HaCaT cells; assay type: functional, cell-based; settings: Homo sapiens
Method in brief: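 HaCaT human keratinocytes were kept in DMEM with 10% FCS, penicillin and streptomycin at 37 °C under 8% CO2. After 48 h the cells were detached with trypsin/EDTA and counted by phase-contrast microscopy.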

Liposome = test: Inhibition of 2,2'-azobis(2-aminopropane)hydrochloride (AAPH) induced lipid peroxidation in bovine brain phospholipid liposomes; assay type: functional, subcellular, Bos taurus
[2] = Reducing activity against 2,2-diphenyl-1-picrylhydrazyl (DPPH) with equimolar compound; assay type: functional
Method in brief: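 Test compound and DPPH, each 10⁻⁴ M in acetone/PBS (1-1 v/v), mixed 1 mL + 1 mL. DPPH reduction followed spectrophotometrically at 516 nm. Reciprocal DPPH concentration plotted against time gave straight lines, and second-order rate constants (M⁻¹ s⁻¹) were taken from the slopes. Values are means, N = 3-6. Highly reactive compounds gave approximate values only.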

O=C1c2c(O)cccc2Cc2cccc(O)c21 [ANTHRALIN]
IC50 [1]: 7 µM
IC50 (HaCaT): 0.2 µM
IC50 (Liposome): 79 µM
kDPPH [2]: 24.2 M⁻¹ s⁻¹
